Read-outs that look alike come from different tables or passages of the source.
Columns and labels:
[1] = test system: rivaroxaban metabolism in rat liver microsomes (RLMs); test: Inhibition of rivaroxaban metabolism by naringenin in rat liver microsomes; assay type: in vitro ADME, Sprague–Dawley rat; details: RLMs, Lineweaver-Burk plot
How it was run: (§1)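 Flavonoid test compound and substrate were incubated with rat liver microsomes (1 mg/ml) in 100 mM potassium phosphate, pH 7.4. After 5 min preincubation at 37 °C, 1 mM NADPH (final) started the reaction, which ran 30 min. It was quenched with acetonitrile plus diazepam IS, centrifuged and analysed by UPLC‑MS/MS. IC50 used 10 μM substrate with test compound at 1–100 μM.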

[2] = test system: rivaroxaban metabolism in rat liver microsomes; test: as above; assay type: in vitro ADME, Sprague–Dawley rat; details: Sprague-Dawley, rat, rat liver microsomes, pH 7.4, probe rivaroxaban (10 μM)
How it was run: as §1

[3] = with ticagrelor, rats; cited from earlier work
[4] = assay type: in vivo, Sprague–Dawley rat
[5] = test system: rat liver microsomes (RLMs); test: Michaelis–Menten kinetics of rivaroxaban metabolism in RLMs; assay type: in vitro ADME, Sprague–Dawley rat
How it was run: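 Rat liver microsomes (1 mg/ml, 100 mM potassium phosphate, pH 7.4) were incubated with substrate over nine levels spanning 1–200 μM. Preincubation was 5 min at 37 °C, then 1 mM NADPH (final) started a 30 min reaction. It was stopped with acetonitrile plus diazepam IS, centrifuged, and the supernatant was run on UPLC‑MS/MS (positive ESI, MRM). Km came from a Michaelis–Menten fit; mean ± SD, n = 3.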

[6] = cited from earlier work
[7] = pre-treatment of rats with naringenin for 2 weeks vs control; cited from earlier work
[8] = Control group: rivaroxaban 10 mg/kg oral gavage only, rats, n = 6
[9] = pretreatment of rat with naringenin for 14 days
[10] = 10 mg rivaroxaban in combination with 200 mg ketoconazole once daily
[11] = co-administration with rifampicin
[12] = single-dose rivaroxaban co-administrated with ritonavir

## O=C1C[C@@H](c2ccc(O)cc2)Oc2cc(O)cc(O)c21 [naringenin]
[1]
  inhibition type: mixed inhibition
[1]; rivaroxaban 5-40 μM, naringenin 0-80 μM
  Ki: 54.9 µM
[2]
  IC50 at 30 min: 38.9 µM

## O=C(NC[C@H]1CN(c2ccc(N3CCOCC3=O)cc2)C(=O)O1)c1ccc(Cl)s1 [rivaroxaban]
[3]
  increase of AUC of rivaroxaban: more than twice
  increase of Cmax of rivaroxaban: more than twice
[4]; Control group: rivaroxaban 10 mg/kg oral gavage only, rats (abstract)
  AUC(0–t): 2406.28 ± 519.69 µg/h/L
[4]; [8]
  AUC(0–t): 2406.28 ± 519.69 µg/h/L
  AUC(0–∞): 2438.52 ± 529.29 ng/mL/h
[4]; Experimental group: naringenin 10 mg/kg/day for 2 weeks, then rivaroxaban 10 mg/kg oral, rats (abstract)
  AUC(0–t): 4005.04 ± 1172.76 µg/h/L
[4]; male, Sprague-Dawley, rat, plasma, po, 10 mg/kg
  Tmax: 3.4 ± 0.548 h
[4]; [9]
  increase of AUC of rivaroxaban, experimental group vs control: 1.7 times
  increase of Cmax of rivaroxaban, experimental group vs control: 1.6 times
[5]; read-out: Km of rivaroxaban metabolism, rivaroxaban 1-200 μM
  Km: 18.4 µM
[5]; rivaroxaban 1-200 μM
  Vmax of rivaroxaban metabolism: 4.35 pmol/min/mg
[6]; [10]
  increase of AUC of rivaroxaban: 82%
  increase of Cmax of rivaroxaban: 53%
  reduction of body clearance rate of rivaroxaban: 45%
[6]; [11]
  decrease of AUC of rivaroxaban: 50%
  decrease of Cmax of rivaroxaban: 22%
[6]; [12]
  increase of AUC of rivaroxaban: 150%
  increase of Cmax of rivaroxaban: 60%

## C[C@@H]1CCN(C(=O)CC#N)C[C@@H]1N(C)c1ncnc2[nH]ccc12 [tofacitinib]
[7]
  increase of AUC of tofacitinib: 1.76 fold
